{"data": "Experimental data gathered from unrelated publications", "organism": "Aspergillus fumigatus", "effect on": "microbial growth", "note": "Each line is one published result; the experiments were not run side by side."}
{"SMILES": "Clc1ccccc1C(c1ccccc1)(c1ccccc1)n1ccnc1", "method": "disc diffusion", "concentration": "20000 µg/mL", "quantity": "inhibition zone", "result": "22 mm"}
{"SMILES": "CC1=NN(CNC(=O)c2ccccn2)C(=O)C1=NNn1c(-c2ccccc2)nc2ccccc2c1=O", "method": "broth dilution", "quantity": "MIC", "result": "104 µM"}
{"SMILES": "C[C@@H]1[C@H](O)[C@@H](C)/C=C/C=C/C=C/C=C/C=C/C=C/C=C/[C@H](O[C@@H]2O[C@H](C)[C@@H](O)[C@H](N)[C@@H]2O)C[C@@H]2O[C@](O)(C[C@@H](O)C[C@@H](O)[C@H](O)CC[C@@H](O)C[C@@H](O)CC(=O)O[C@H]1C)C[C@H](O)[C@H]2C(=O)O", "method": "broth dilution", "strain": "MF5668", "quantity": "MIC", "result": "0.5 µg/mL"}
{"SMILES": "CC1=NN(CNC(=O)c2ccccc2)C(=O)C1=NNn1c(-c2ccccc2)nc2ccccc2c1=O", "method": "broth dilution", "quantity": "MIC", "result": "104 µM"}
{"SMILES": "C#CCCCCCCCCCCCC(O)CC(O)CO (stereo not shown)", "method": "resazurin", "strain": "ATCC204305", "quantity": "IC50", "result": "> 200 µg/mL"}
{"SMILES": "O=C1NN=C(N=Cc2ccc(O)c(O)c2)C1=NNn1c(-c2ccccc2)nc2ccccc2c1=O", "method": "broth dilution", "quantity": "MIC", "result": "53.5 µM"}
{"SMILES": "C=CCCCCCCCCCCCC(O)CC(O)CO (stereo not shown)", "method": "resazurin", "strain": "ATCC204305", "quantity": "IC50", "result": "> 200 µg/mL"}
{"SMILES": "OC(Cn1cncn1)(Cn1cncn1)c1ccc(F)cc1F", "method": "broth dilution", "strain": "MF5668", "quantity": "MIC", "result": "> 128 µg/mL"}
{"SMILES": "CCCCCCCCCCCCCC(O)CC(O)CO (stereo not shown)", "method": "resazurin", "strain": "ATCC204305", "quantity": "IC50", "result": "> 200 µg/mL"}
{"SMILES": "C[C@@H]1[C@H](O)[C@@H](C)/C=C/C=C/C=C/C=C/C=C/C=C/C=C/[C@H](O[C@@H]2O[C@H](C)[C@@H](O)[C@H](N)[C@@H]2O)C[C@@H]2O[C@](O)(C[C@@H](O)C[C@@H](O)[C@H](O)CC[C@@H](O)C[C@@H](O)CC(=O)O[C@H]1C)C[C@H](O)[C@H]2C(=O)O", "strain": "ATCC204305", "quantity": "IC50", "result": "0.86 µM"}
